Data reported in ChEMBL document CHEMBL1138407, “Bioactive bibenzyl derivatives and fluorenones from Dendrobium nobile” (J Nat Prod, 2007).
pIC50: −log10 of the molar value. The source made the active and inactive calls. The rule behind the calls is not given here.

Experiments:
[1] = system: Radical scavenging activity; test: Antioxidant activity assessed by DPPH radical scavenging assay; type: functional
Outline: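 Test samples at several concentrations in EtOH mixed 1:1 by volume with a 200 μM DPPH solution in EtOH. After 1 min shaking, incubated 30 min at room temperature in the dark, then A517 read. Sample-only wells without DPPH corrected for colour. Done in triplicate, reported as mean ± SD. IC50 is the sample concentration scavenging 50% of DPPH.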

[2] = Antioxidant activity assessed by ORAC assay; type: functional
Outline: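 Samples at several concentrations combined with potassium phosphate buffer (7.5 mM as added) and sodium fluorescein probe (63 nM as added), then preincubated 5 min at 37 °C. Reaction started with AAPH (12.8 mM as added). Fluorescence (ex 485/em 538 nm) read every 2 min until decay neared zero. Trolox standard. Done in triplicate, reported as mean ± SD in μmol Trolox equivalents per μmol sample.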

[3] = Cytotoxicity against murine RAW 264.7 cells by MTT assay; type: cell-based; details: mouse
Outline: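 MTT viability measured in RAW 264.7 cultures from the LPS/IFN-γ-stimulated NO assay, in duplicate, to flag cytotoxic concentration ranges.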

[4] = system: RAW; test: Inhibition of LPS and IFN-gamma-activated NO production in murine RAW 264.7 cells; details: Mus musculus

pIC50 [1] | pIC50 [4] | Compound | Activity [2] | Activity [3]
4.39 |  | COc1cccc(CCc2cc(O)c(O)c(OC)c2)c1 |  | 
4.66 |  | COc1cc(CCc2cc(OC)c(OC)c(OC)c2)ccc1O | Active | Toxic
4.79 | 4.87 | COc1cc(O)cc2c1-c1c(O)ccc(O)c1C2=O | Active | 
4.85 |  | COc1ccc(CCc2cc(OC)c(O)c(OC)c2)cc1OC | Active | Toxic
< 3.70 | 4.32 | COc1ccc(CCc2cc(OC)c(OC)c(OC)c2)cc1OC | inactive | 
4.74 |  | O=C1O[C@H]([C@@H](O)CO)C(O)=C1O [ASCORBIC ACID] |  | 
4.04 |  | Cc1cc(C(C)(C)C)c(O)c(C(C)(C)C)c1 [BUTYLATED HYDROXYTOLUENE] |  | 
4.25 | 4.48 | COc1cc(O)cc(CCc2ccc(O)c(OC)c2)c1 [GIGANTOL] | Active | 
4.84 | 4.43 | COc1cc(CCc2cc(OC)c(O)c(OC)c2)ccc1O [MOSCATILIN] | Active | 
4.70 | 4.82 | COc1cc(CC(O)c2cc(OC)c(O)c(OC)c2)ccc1O (stereo not given) [NOBILIN D] | Active | 
4.68 | 4.72 | COc1cccc(CCc2cc(OC)c(O)c3c2C(Cc2cccc(OC)c2)c2cc(O)c(O)c(OC)c2O3)c1 (stereo not given) [NOBILIN E] |  | 
< 3.70 | 4.42 | COc1cc(O)cc2c1-c1ccc(O)cc1C2=O [NOBILONE] | Active | 
 | 4.63 | Oc1ccc(/C=C/c2cc(O)cc(O)c2)cc1 [RESVERATROL] |  | 
